Experimental data as given in ChEMBL document CHEMBL3352566 (Bioorg Med Chem Lett, 2014).
Active and inactive are the calls of the source.

Assays:
Adenosine receptor A2a [1] = molecular target: T1, Adenosine receptor A2a (Homo sapiens, UniProt P29274); test: Displacement of [3H]2-[p-(2-carboxyethyl)phenyl-ethylamino]-5'-N-ethylcarboxamido-adenosine from human A2aAR expressed in HEK293 cells after 60 mins by scintillation counting analysis; type: cell-based
[2] = molecular target: T2, Adenosine receptor A1 (Homo sapiens) (UniProt P30542); test: Displacement of [3H]N6-R-phenylisopropyladenosine from human A1AR expressed in CHO cells at 10 uM after 60 mins by scintillation counting analysis; type: cell-based
T2 sequence (whole entry): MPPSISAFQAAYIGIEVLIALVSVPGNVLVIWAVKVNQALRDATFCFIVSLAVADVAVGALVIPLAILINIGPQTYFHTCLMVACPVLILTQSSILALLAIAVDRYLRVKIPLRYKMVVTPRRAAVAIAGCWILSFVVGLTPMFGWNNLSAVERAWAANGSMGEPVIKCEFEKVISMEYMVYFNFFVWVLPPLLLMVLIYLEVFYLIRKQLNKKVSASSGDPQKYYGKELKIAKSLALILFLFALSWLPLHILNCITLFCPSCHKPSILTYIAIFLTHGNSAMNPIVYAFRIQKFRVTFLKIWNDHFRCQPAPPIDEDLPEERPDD
How it was run: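 Membranes from CHO cells stably expressing hA1AR, labelled with agonist [3H]N6-R-phenylisopropyladenosine. […] Compound stocks kept in DMSO at −80 °C; n = 3-4.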

Adenosine receptor A3 [3] = molecular target: T3, Adenosine receptor A3 (Homo sapiens, UniProt P0DMS8); test: Displacement of [125I]N6-(4-amino-3-iodobenzyl)adenosine-5'-N-methyluronamide from human A3AR expressed in CHO cells after 60 mins by scintillation counting analysis; type: cell-based
T3 sequence (P0DMS8 whole entry): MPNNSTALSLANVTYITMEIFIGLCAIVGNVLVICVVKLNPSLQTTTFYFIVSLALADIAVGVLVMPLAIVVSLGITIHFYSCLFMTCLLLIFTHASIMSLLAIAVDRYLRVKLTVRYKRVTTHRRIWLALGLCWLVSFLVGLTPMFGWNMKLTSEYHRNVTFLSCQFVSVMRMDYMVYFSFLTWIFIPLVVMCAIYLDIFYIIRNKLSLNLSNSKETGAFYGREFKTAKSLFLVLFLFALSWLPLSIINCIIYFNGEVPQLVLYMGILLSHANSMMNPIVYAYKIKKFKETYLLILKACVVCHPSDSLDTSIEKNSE

Adenosine receptor A2a [4] = molecular target: T1, Adenosine receptor A2a; test: Displacement of [3H]2-[p-(2-carboxyethyl)phenyl-ethylamino]-5'-N-ethylcarboxamido-adenosine from human A2aAR expressed in HEK293 cells at 10 uM after 60 mins by scintillation counting analysis; type: cell-based
Mus musculus = test: Reversal of pain in po dosed mouse chronic constriction injury model assessed as paw withdrawal threshold administered 7 days post injury measured after 1 hr; type: functional, organism-based
How it was run: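 Mouse chronic constriction injury model of neuropathic pain; compound given orally (po); mechanoallodynia read out as paw withdrawal threshold followed over time after dosing.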

Adenosine receptor A1 = molecular target: T4, Adenosine receptor A1 (Homo sapiens, UniProt P30542); test: Displacement of [3H]N6-R-phenylisopropyladenosine from human A1AR expressed in CHO cells after 60 mins by scintillation counting analysis; type: cell-based
T4 sequence (P30542 whole entry): T2 sequence (whole entry)

Adenosine receptor A3 [5] = molecular target: T3, Adenosine receptor A3; test: Binding affinity to human A3AR

T1 sequence (P29274 whole entry): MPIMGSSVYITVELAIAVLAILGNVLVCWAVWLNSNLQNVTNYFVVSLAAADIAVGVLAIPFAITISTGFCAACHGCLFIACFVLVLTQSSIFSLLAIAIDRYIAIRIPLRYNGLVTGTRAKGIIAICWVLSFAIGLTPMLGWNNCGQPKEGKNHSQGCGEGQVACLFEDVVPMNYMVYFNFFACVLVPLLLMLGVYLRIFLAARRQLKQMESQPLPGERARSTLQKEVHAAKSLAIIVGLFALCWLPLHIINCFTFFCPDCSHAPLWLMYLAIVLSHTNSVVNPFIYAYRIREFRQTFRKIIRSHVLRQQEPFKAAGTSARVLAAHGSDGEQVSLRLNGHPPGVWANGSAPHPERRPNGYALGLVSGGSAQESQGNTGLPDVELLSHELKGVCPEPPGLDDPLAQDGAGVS

Row | SMILES | inhibition [2] [%] | inhibition (Adenosine receptor A2a [4]) [%] | other results
1 | CNC(=O)[C@@]12C[C@@H]1[C@@H](n1cnc3c(N)nc(C#Cc4ccccc4)nc31)[C@H](O)[C@@H]2O | 28 |  | Ki (Adenosine receptor A2a [1]): 1200 nM; Ki (Adenosine receptor A3 [3]): 1.51 nM
2 | CNC(=O)[C@@]12C[C@@H]1[C@@H](n1cnc3c(N[C@@H]4C[C@H]4c4ccc(F)c(F)c4)nc(C#Cc4ccccc4)nc31)[C@H](O)[C@@H]2O | 11 | 0 | Ki (Adenosine receptor A3 [3]): 16.9 nM
3 | CNC(=O)[C@@]12C[C@@H]1[C@@H](n1cnc3c(N[C@H]4C[C@@H]4c4ccc(F)c(F)c4)nc(C#Cc4ccccc4)nc31)[C@H](O)[C@@H]2O | 16 | 0 | Ki (Adenosine receptor A3 [3]): 4.55 nM
4 | CNC(=O)[C@@]12C[C@@H]1[C@@H](n1cnc3c(N[C@@H]4C[C@H]4c4ccc(F)c(F)c4)nc(C#Cc4ccccn4)nc31)[C@H](O)[C@@H]2O | 19 | 25 | Activity (Mus musculus): Active
5 | CNC(=O)[C@@]12C[C@@H]1[C@@H](n1cnc3c(N[C@H]4C[C@@H]4c4ccc(F)c(F)c4)nc(C#Cc4ccccn4)nc31)[C@H](O)[C@@H]2O | 26 | 41 | 
6 | OC[C@H]1O[C@@H](n2cnc3c(NC4CC4c4ccccc4)nc(C#Cc4ccccc4)nc32)[C@H](O)[C@@H]1O (mixture of isomers) |  |  | Ki (Adenosine receptor A1): 124 nM
7 | O=[N+]([O-])c1cccc(C2CC2Nc2nc(C#Cc3ccccc3)nc3c2ncn3[C@@H]2O[C@H](CO)[C@@H](O)[C@H]2O)c1 (mixture of isomers) |  |  | Ki (Adenosine receptor A3 [5]): 11.2 nM
8 | CNC(=O)[C@@]12C[C@@H]1[C@@H](n1cnc3c(NC4CC4c4ccc(F)c(F)c4)nc(C#Cc4ccccc4)nc31)[C@H](O)[C@@H]2O (mixture of isomers) | 11 | 6 | 
9 | CNC(=O)[C@@]12C[C@@H]1[C@@H](n1cnc3c(NC4CC4c4cccc(Br)c4)nc(C#Cc4ccccc4)nc31)[C@H](O)[C@@H]2O (mixture of isomers) | 17 | 32 | 
10 | CNC(=O)[C@@]12C[C@@H]1[C@@H](n1cnc3c(NC4CC4c4cccc(C)c4)nc(C#Cc4ccccc4)nc31)[C@H](O)[C@@H]2O (mixture of isomers) | 8 | 53 | 
11 | CNC(=O)[C@@]12C[C@@H]1[C@@H](n1cnc3c(NC4CC4c4cccc(Cl)c4)nc(C#Cc4ccccc4)nc31)[C@H](O)[C@@H]2O (mixture of isomers) | 6 | 39 | 
12 | CNC(=O)[C@@]12C[C@@H]1[C@@H](n1cnc3c(NC4CC4c4cccc(F)c4)nc(C#Cc4ccccc4)nc31)[C@H](O)[C@@H]2O (mixture of isomers) | 18 | 0 | 
13 | CNC(=O)[C@@]12C[C@@H]1[C@@H](n1cnc3c(NC4CC4c4ccccc4)nc(C#Cc4ccccc4)nc31)[C@H](O)[C@@H]2O (mixture of isomers) | 2 | 43 | 
